For experiment [1], the target named is T1, 5'-AMP-activated protein kinase catalytic subunit alpha-1 (Homo sapiens, UniProt Q13131). The experiment can be described thus: Activation of recombinant AMPK alpha1 (1 to 394) (unknown origin) at 20 ug/mL after 2 hrs by scintillation proximity assay relative to PT1. A general note: In a scintillation proximity assay essentially only radioactivity close to the scintillant gives light.
Target sequence in this assay (Q13131 whole entry, looked up): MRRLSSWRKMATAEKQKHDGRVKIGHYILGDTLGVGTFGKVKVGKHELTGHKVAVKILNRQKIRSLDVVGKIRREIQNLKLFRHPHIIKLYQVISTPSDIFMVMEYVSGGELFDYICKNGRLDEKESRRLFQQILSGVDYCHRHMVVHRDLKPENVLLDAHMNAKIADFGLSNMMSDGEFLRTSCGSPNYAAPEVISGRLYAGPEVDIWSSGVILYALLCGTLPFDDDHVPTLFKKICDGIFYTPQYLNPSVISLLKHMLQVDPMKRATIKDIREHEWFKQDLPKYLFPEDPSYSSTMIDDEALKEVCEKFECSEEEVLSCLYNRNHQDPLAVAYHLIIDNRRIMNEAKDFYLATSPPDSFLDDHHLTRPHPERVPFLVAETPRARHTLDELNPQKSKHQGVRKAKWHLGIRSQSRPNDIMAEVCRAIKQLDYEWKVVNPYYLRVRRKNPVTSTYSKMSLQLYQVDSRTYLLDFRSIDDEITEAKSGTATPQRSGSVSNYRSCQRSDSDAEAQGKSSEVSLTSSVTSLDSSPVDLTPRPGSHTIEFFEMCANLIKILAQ

Experiment [2] concerns the target AMPK alpha2/beta1/gamma1 (Homo sapiens, UniProt P54619+P54646+Q9Y478). As to the kind of experiment: Activation of recombinant AMPK alpha2beta1gamma1 (unknown origin) after 2 hrs by scintillation proximity assay. It is filed as protein-complex assay. In outline:
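Activation of bacterially expressed AMPK α2β1γ1 was measured by scintillation proximity assay. Efficacy is expressed relative to AMP.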

The target in experiment [3] is AMPK alpha2/beta1/gamma1 (Homo sapiens) (UniProt P54646+P54619+Q9Y478). As to the kind of experiment: Activation of recombinant AMPK alpha2beta1gamma1 (unknown origin) at 20 ug/mL after 2 hrs by scintillation proximity assay relative to AMP. It is filed as protein-complex assay.
For experiment [4], the system named is L6. The experiment can be described thus: Induction of AMPK-mediated ACC phosphorylation in rat L6 cells by Western blotting analysis. The experiment is classed as cell-based. In general terms: A western blot detects proteins with antibodies after separation by electrophoresis.
For experiment [5], the target named is T1, 5'-AMP-activated protein kinase catalytic subunit alpha-1. As to the kind of experiment: Activation of recombinant AMPK alpha1 (1 to 394) (unknown origin) after 2 hrs by scintillation proximity assay.
Target sequence in this assay (Q13131 whole entry): as the sequence (Q13131 whole entry, looked up) above
The subject of experiment [6] is L6. As to the kind of experiment: Induction of AMPK phosphorylation in rat L6 cells by Western blotting analysis. The experiment is classed as cell-based.
Experiment [7] has as its target T1, 5'-AMP-activated protein kinase catalytic subunit alpha-1. The experiment can be described thus: Activation of human AMPK alpha1 (1 to 394) expressed in African green monkey COS7 cells. The experiment is classed as cell-based, COS-7.
Target sequence in this assay (Q13131 whole entry): as the sequence (Q13131 whole entry, looked up) above
Experiment [8] has as its target 5'-AMP-activated protein kinase catalytic subunit alpha-2 (Homo sapiens, UniProt P54646). As to the kind of experiment: Activation of human AMPK alpha2 (1 to 398) expressed in African green monkey COS7 cells. The experiment is classed as cell-based, COS-7.
Experiment [9] can be described thus: Activation of partially purified rat liver AMPK assessed as 33P-phosphorylation of SAMS peptide.
Experiment [10] in a line: Activation of AMPK in rat primary hepatocytes assessed as inhibition of fatty acid biosynthesis by 14C-acetate incorporation assay. The settings on record: Hepatocyte. The experiment is classed as cell-based.
The test system of experiment [11] is Mus musculus. As to the kind of experiment: Antidiabetic activity in diet-induced obese C57BL/6J mouse assessed as reduction in plasma triglyceride at 150 mg/kg, po qd for 4 weeks (reference value: 0.62 +/- 0.02 mM). The experiment is classed as functional.

Results on 24 compounds are retold here after ChEMBL document CHEMBL2384909, “Development of Novel Alkene Oxindole Derivatives As Orally Efficacious AMP-Activated Protein Kinase Activators” (ACS Med Chem Lett, 2013).

AMPK alpha2/beta1/gamma1, sequence (P54646 whole entry): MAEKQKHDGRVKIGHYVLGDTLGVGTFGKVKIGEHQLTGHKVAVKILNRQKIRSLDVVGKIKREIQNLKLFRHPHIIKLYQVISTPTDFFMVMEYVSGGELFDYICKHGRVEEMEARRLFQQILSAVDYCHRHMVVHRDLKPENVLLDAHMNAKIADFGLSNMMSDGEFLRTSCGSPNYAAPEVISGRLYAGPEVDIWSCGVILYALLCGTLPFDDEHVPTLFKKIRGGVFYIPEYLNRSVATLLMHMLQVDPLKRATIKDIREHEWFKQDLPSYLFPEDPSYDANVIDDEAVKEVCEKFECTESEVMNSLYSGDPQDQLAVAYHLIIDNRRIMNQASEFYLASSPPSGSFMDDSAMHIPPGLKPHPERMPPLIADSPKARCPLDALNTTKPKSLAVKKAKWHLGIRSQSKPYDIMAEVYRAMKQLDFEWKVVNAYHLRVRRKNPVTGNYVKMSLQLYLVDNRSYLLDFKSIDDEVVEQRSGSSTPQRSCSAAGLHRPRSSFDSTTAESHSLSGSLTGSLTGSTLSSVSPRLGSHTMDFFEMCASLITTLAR
AMPK alpha2/beta1/gamma1, sequence (P54619 whole entry): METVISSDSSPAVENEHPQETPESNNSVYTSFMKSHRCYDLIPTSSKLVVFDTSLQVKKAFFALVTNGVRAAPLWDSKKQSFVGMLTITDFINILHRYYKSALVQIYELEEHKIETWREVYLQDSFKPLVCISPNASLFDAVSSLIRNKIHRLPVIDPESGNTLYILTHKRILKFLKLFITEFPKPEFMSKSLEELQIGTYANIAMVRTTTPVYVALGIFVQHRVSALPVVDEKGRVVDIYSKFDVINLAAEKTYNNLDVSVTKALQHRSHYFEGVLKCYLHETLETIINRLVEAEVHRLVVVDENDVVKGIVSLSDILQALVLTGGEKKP
AMPK alpha2/beta1/gamma1, sequence (Q9Y478 whole entry): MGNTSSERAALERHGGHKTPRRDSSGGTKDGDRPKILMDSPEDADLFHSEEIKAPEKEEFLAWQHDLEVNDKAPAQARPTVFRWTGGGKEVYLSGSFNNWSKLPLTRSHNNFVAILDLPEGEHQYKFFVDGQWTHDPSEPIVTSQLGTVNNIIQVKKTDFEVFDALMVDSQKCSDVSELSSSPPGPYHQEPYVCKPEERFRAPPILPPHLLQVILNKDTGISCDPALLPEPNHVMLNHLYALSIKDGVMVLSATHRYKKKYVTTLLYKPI
AMPK alpha2/beta1/gamma1 (Homo sapiens), sequence (P54619 whole entry partner): as the sequence (P54619 whole entry) above
AMPK alpha2/beta1/gamma1 (Homo sapiens), sequence (P54646 whole entry): as the sequence (P54646 whole entry) above
AMPK alpha2/beta1/gamma1 (Homo sapiens), sequence (Q9Y478 2-270 partner limits assumed): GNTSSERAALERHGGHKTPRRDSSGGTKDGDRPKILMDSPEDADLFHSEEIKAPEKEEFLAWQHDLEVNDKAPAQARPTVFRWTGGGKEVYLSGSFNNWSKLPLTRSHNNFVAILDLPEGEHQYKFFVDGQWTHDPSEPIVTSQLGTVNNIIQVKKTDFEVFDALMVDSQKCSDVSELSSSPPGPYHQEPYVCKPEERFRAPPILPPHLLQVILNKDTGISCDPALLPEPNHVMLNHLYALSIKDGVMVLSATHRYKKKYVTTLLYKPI
5'-AMP-activated protein kinase catalytic subunit alpha-2, sequence (P54646 whole entry): as the sequence (P54646 whole entry) above

For `Cc1cc(-c2ccc(/C=C3\S/C(=N\c4cccc(C(=O)O)c4)NC3=O)o2)c([N+](=O)[O-])cc1C`, the Activity in [1] came out at 106%.

A word on the EC50: it is the concentration at which the effect is half-maximal. With `CC(C)c1ccc(/C(=C2/C(=O)N(Cc3cccc(C(=O)O)c3)c3ccccc32)c2ccccc2)cc1`, the EC50 in [2] worked out at 4 µM. In addition, the Efficacy in experiment [3] was 97%.

Consider `CC(C)/C(=C1\C(=O)N(Cc2cccc(C(=O)O)c2)c2ccccc21)c1ccc(Cl)cc1`, for which the EC50 in [2] was 9.9 µM. In experiment [3], the Efficacy came to 227%.

`CC(C)/C(=C1\C(=O)N(Cc2cccc(C(=O)O)c2)c2ccccc21)c1ccccc1`: the EC50 in [2] was above 10 µM. The Efficacy in experiment [3] is below 50%.

In the case of `O=C(O)c1cccc(CN2C(=O)/C(=C(/c3ccc(Cl)cc3)C3CCCCC3)c3ccccc32)c1`, in experiment [2], the EC50 was found to be 4.6 µM. For the same compound, the Efficacy in experiment [3] worked out at 103%.

With `Cc1cc(-c2ccc(/C=C3\S/C(=N\c4ccc(F)cc4)NC3=O)o2)c([N+](=O)[O-])cc1C`, in [1], the Activity is below 50%.

For the compound `O=C(O)c1cccc(CN2C(=O)/C(=C(\c3ccccc3)c3cccnc3)c3ccccc32)c1`, the EC50 in experiment [2] stood at 3.2 µM. In addition, in [3], the Efficacy came to 96%.

With `O=C(O)c1ccc(CN2C(=O)/C(=C(\c3ccccc3)c3ccc(Cl)cc3)c3ccccc32)nc1`, in [2], the EC50 was determined as 9.2 µM. Moreover, in experiment [3], the Efficacy came to 75%.

Consider `O=C(O)c1cccc(CN2C(=O)/C(=C/c3ccc(-c4cccc([N+](=O)[O-])c4)o3)c3ccccc32)c1`, for which the Activity entry is “Dose-dependent effect” in [4], 341% in experiment [1] and “Dose-dependent effect” in experiment [6]. Moreover, the EC50 was found to be 2.1 µM in experiment [5] and 3.2 µM in experiment [2]. Moreover, in experiment [3], the Efficacy was found to be 152%.

For `Cc1cc(-c2ccc(/C=C3\S/C(=N\c4ccccc4C(=O)O)NC3=O)o2)c([N+](=O)[O-])cc1C`, the Activity in experiment [1] turned out to be 55%.

For the compound `Cc1cc(-c2ccc(/C=C3\SC(=S)N(c4cccc(C(=O)O)c4)C3=O)o2)c([N+](=O)[O-])cc1C`, the Activity in experiment [1] was below 50%.

In the case of `O=C(O)c1cccc(CN2C(=O)/C(=C(\c3ccccc3)c3ccccc3Cl)c3ccccc32)c1`, in [2], the concentration giving a half-maximal response (EC50) was 1.8 µM. Besides, the Efficacy in [3] is 101%.

`O=C1N/C(=N/c2ccc(Cl)c(C(=O)O)c2)S/C1=C\c1ccc(-c2ccccc2Cl)o1`: the Activity in experiment [1] is below 50%.

On to `COC(=O)c1cc(/N=C2/NC(=O)/C(=C/c3ccc(-c4cc(C)c(C)cc4[N+](=O)[O-])o3)S2)ccc1Cl`, for which, in experiment [1], the Activity is below 50%.

For the compound `CC(C)NC(=O)c1cccc(CN2C(=O)/C(=C(\c3ccccc3)c3ccc(Cl)cc3)c3ccccc32)c1`, the EC50 in experiment [2] is 4.5 µM. Moreover, the Efficacy in [3] is 151%.

In the case of `O=C(O)c1cccc(CN2C(=O)/C(=C/c3ccc(-c4ccc(F)c(Cl)c4)o3)c3ccccc32)c1`, the Activity entry in experiment [4] and in experiment [6] was “Dose-dependent effect” throughout. Further, in [2], the EC50 was found to be 4.8 µM. In experiment [3], the Efficacy amounted to 122%.

For `Cc1cc(-c2ccc(/C=C3\S/C(=N\c4ccc(Cl)c(C(=O)O)c4)NC3=O)o2)c([N+](=O)[O-])cc1C`, the EC50 in experiment [7] was 9 µM; in experiment [8], 12 µM; in [5], 9.6 µM; in [2], 0.3 µM. For the same compound, the Efficacy in [3] came to 40%.

On to `O=C1N/C(=N/c2ccc(Cl)c(C(=O)O)c2)S/C1=C\c1ccc(-c2ccccc2[N+](=O)[O-])o1`, for which the Activity in experiment [1] is below 50%.

Consider `O=C(O)c1cccc(CN2C(=O)/C(=C(\c3ccccc3)c3ccccc3OC(F)(F)F)c3ccccc32)c1`, for which, in experiment [2], the EC50 came to 7.4 µM. Also, the Efficacy in experiment [3] was 99%.

By IC50 is commonly meant the midpoint of a concentration-inhibition curve. For `N#Cc1c(O)c2c(-c3ccc(-c4ccccc4O)cc3)csc2[nH]c1=O`, the EC50 in experiment [9] worked out at 0.8 µM. Besides, the IC50 in experiment [10] is 3.2 µM.

As for `O=C1N/C(=N/c2ccc(Cl)c(C(=O)O)c2)S/C1=C\c1ccc(-c2cccc([N+](=O)[O-])c2)o1`, the Activity in experiment [1] was determined as 176%.

In the case of `O=C1/C(=C(\c2ccccc2)c2ccc(Cl)cc2)c2ccccc2N1Cc1ccccc1`, the EC50 in experiment [2] is 1 µM. The Efficacy in [3] was found to be 70%.

As for `O=C(O)c1cccc(CN2C(=O)/C(=C(\c3ccccc3)c3ccc(F)c(Cl)c3)c3ccccc32)c1`, the EC50 in experiment [2] is 5.9 µM. Further, in experiment [3], the Efficacy turned out to be 105%.

On to `CN(C)C(=N)NC(=N)N` [METFORMIN], for which, in experiment [11], the Activity is 0.5 mM.
